Assay results taken from ChEMBL document CHEMBL4382270, “Total Synthesis and Biological Evaluation of Sericetin for Protection against Cisplatin-Induced Acute Kidney Injury” (J Nat Prod, 2018).
The source made the active and inactive calls. No cut-off for these calls is given here.

Assays:
NRK-52E [1] = test: Protection against cisplatin-induced cytotoxicity in rat NRK-52E cells assessed as increase in cell viability at 20 uM after 24 hrs by MTT assay; format: functional, cell-based
How it was run: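 NRK52E cells given test agent at 20 μM for 24 h, with or without cisplatin 30 μM. Vehicle is DMSO at 0.2% final. Viability read by MTT. Mean ± SEM, N = 3.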

NRK-52E [2] = test: Protection against cisplatin-induced cytotoxicity in rat NRK-52E cells assessed as improvement in morphological changes after 24 hrs by microscopic analysis; format: functional, cell-based
How it was run: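 Cells (NRK-52E) exposed to test agent at 0, 1, 10 or 50 μM plus cisplatin 30 μM for 24 h. Morphology then examined by light microscopy.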

NRK-52E [3] = test: Protection against cisplatin-induced cytotoxicity in rat NRK-52E cells assessed as increase in cell viability after 24 hrs by MTT assay; format: functional, cell-based
How it was run: (§1)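 NRK-52E rat renal tubular epithelial cells (ATCC) exposed to test agent at 0, 1, 10 or 50 μM for 24 h, with or without cisplatin 30 μM (PBS stock). Viability measured by MTT. Mean ± SEM, N = 3.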

NRK-52E [4] = test: Cytotoxicity against rat NRK-52E cells assessed as effect on cell viability at 1 to 50 uM after 24 hrs by MTT assay; format: cell-based; how it was run: as §1
NRK-52E [5] = test: Protection against cisplatin-induced cell damage in rat NRK-52E cells assessed as reduction in reactive oxygen species generation at 10 uM after 24 hrs by DCF staining based fluorescence microscopic analysis; format: functional
How it was run: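 NRK-52E cells co-treated with cisplatin 30 μM and test agent 10 μM for 24 h. ROS stained with CM-H2DCFDA (DCF) and imaged by fluorescence. Percent ROS derived from DCF signal by region-of-interest quantitation. Mean ± SEM, N = 3.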

NRK-52E [6] = test: Protection against cisplatin-induced cell damage in rat NRK-52E cells assessed as reversal of mitochondrial membrane potential loss at 10 uM after 24 hrs by JC1 staining based fluorescence microscopic analysis; format: functional
How it was run: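 After 24 h of cisplatin 30 μM with or without test agent 10 μM, NRK-52E cells stained with JC-1 and imaged by fluorescence microscopy. Red (aggregate) and green (monomer) signals quantified by ROI. Mean ± SEM, N = 3.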

NRK-52E [7] = test: Protection against cisplatin-induced apoptosis in rat NRK-52E cells assessed as reduction in cleaved caspase-3 level at 10 uM after 24 hrs by Western blot analysis; format: functional, cell-based
How it was run: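 NRK-52E cells given cisplatin 30 μM with or without test agent 10 μM for 24 h. Cleaved (active) caspase-3 detected by Western blot and quantified by densitometry. Mean ± SEM, N = 3.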

Rattus norvegicus [8] = test: (§2) Protection against cisplatin-induced […] in Sprague-Dawley rat assessed as reduction in cleaved caspase-3 level in kidneys at 1 mg/kg pretreated for 24 hrs followed by cisplatin challenge and subsequent qd dosing for 5 days measured 7 days post cisplatin challenge by Western blot analysis; format: functional, organism-based
How it was run: (§3)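 Male Sprague-Dawley rats (200 ± 10 g) received a single ip cisplatin dose of 6 mg/kg in saline. Test agent 1 mg/kg in 5% DMSO/0.9% saline given once 24 h before cisplatin, then daily for 5 days. Sacrifice on day 7. Read-outs: serum BUN and creatinine by clinical chemistry, kidney H&E histology, and cleaved caspase-3 by Western blot of kidney homogenate. N = 6/group.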

Rattus norvegicus [9] = test: as §2, with “reversal of histopathological changes” for “reduction”, “kidney” for “cleaved caspase-3 level in kidneys”, “H and E staining based light microscopic” for “Western blot”; format: functional, organism-based; how it was run: as §3
Rattus norvegicus [10] = test: Protection against cisplatin-induced acute liver injury in Sprague-Dawley rat assessed as restoration of serum BUN levels at 1 mg/kg pretreated for 24 hrs followed by cisplatin challenge and subsequent qd dosing for 5 days measured 7 days post cisplatin challenge; format: functional, organism-based; details: in the assay text read “acute kidney injury” for “acute liver injury”; how it was run: as §3
Rattus norvegicus [11] = test: Protection against cisplatin-induced acute liver injury in Sprague-Dawley rat assessed as restoration of serum creatinine levels at 1 mg/kg pretreated for 24 hrs followed by cisplatin challenge and subsequent qd dosing for 5 days measured 7 days post cisplatin challenge; format: functional, organism-based; details: in the assay text read “acute kidney injury” for “acute liver injury”; how it was run: as §3
[12] = Renal toxicity in Sprague-Dawley rat assessed as histopathological changes in kidney at 1 mg/kg administered once daily for 6 days by H and E staining based light microscopic analysis; format: organism-based; details: in vivo, 144 h
How it was run: (§4)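 Male Sprague-Dawley rats (200 ± 10 g) given test agent alone at 1 mg/kg in 5% DMSO/0.9% saline, once and then daily for 5 further days. Killed on day 7. Serum BUN and creatinine measured by clinical chemistry, and kidneys examined by H&E histology.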

[13] = Renal toxicity in Sprague-Dawley rat assessed as change in serum BUN levels at 1 mg/kg administered once daily for 6 days; format: organism-based; details: in vivo, 144 h; how it was run: as §4
[14] = Renal toxicity in Sprague-Dawley rat assessed as change in serum creatinine levels at 1 mg/kg administered once daily for 6 days; format: organism-based; details: in vivo, 144 h; how it was run: as §4

For CC(C)=CCOc1c2c(cc3oc(-c4ccccc4)c(OCc4ccccc4)c(=O)c13)OC(C)(C)C=C2, the Activity (NRK-52E [1]) was “Active”, the Activity (NRK-52E [2]) was “Dose-dependent effect” and the Activity (NRK-52E [3]) was “Dose-dependent effect”. The Activity (NRK-52E [4]) was “Non-Toxic”, the Activity (NRK-52E [5]) was “Active” and the Activity (NRK-52E [6]) was “Active”. The Activity (NRK-52E [7]) was “Active”, the Activity (Rattus norvegicus [8]) was “Active” and the Activity (Rattus norvegicus [9]) was “Active”. The Activity (Rattus norvegicus [10]) was “Active”, the Activity (Rattus norvegicus [11]) was “Active” and the Activity [12] was “Non-Toxic”. The Activity [13] was “Non-Toxic” and the Activity [14] was “Non-Toxic”.
